Experimental findings from ChEMBL document CHEMBL2176871, “Development of ligands at γ-aminobutyrric acid type A (GABAA) receptor subtype as new agents for pain relief” (Bioorg Med Chem, 2011) are described below.

In series [1] the test system is Mus musculus. The experiment in a line: Antihyperalgesic activity against streptozotocin-induced hyperalgesia in Swiss albino mouse […] assessed as licking latency time at 30 mg/kg, po after 60 mins by hot plate test (reference value: 9.2 +/- 0.8 secs). Format: functional.
Series [2] deals with Mus musculus. The experiment in a line: Antihyperalgesic activity Swiss albino mouse […] assessed as licking latency time at 30 mg/kg, po after 30 mins by hot plate test (reference value: 17.9 +/- 1.1 secs). The format is functional. The gist of the method: (§1)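 Hot plate at 52.5 ± 0.1 °C in non-diabetic male Swiss mice. Latency to licking of fore or hind paws was timed before dosing and every 15 min up to 60 min after oral dosing. Mice with pretest latencies below 12 s or above 18 s were excluded. Cut-off was 45 s.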
(In hot-plate and tail-flick tests a longer latency is read as antinociception.)

Series [3] concerns Rattus norvegicus. The experiment in a line: Toxicity in Sprague-Dawley rat mononeuropathy pain model assessed as effect on contralateral paw pressure at 60 mg/kg, po after 45 mins by paw pressure test. Format: organism-based. Also noted: dose 60 mg/kg, route oral. Conditions: in vivo, 0.75 h. A digest of the protocol:
(§2)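 Same sciatic-ligation rat model, 14 days after surgery. Threshold measured on the non-operated contralateral hind paw by analgesimeter at 32 g/s; first-struggle endpoint; 250 g cut-off; pretest rats outside 40–75 g rejected. Compound given po in 10 ml/kg; readings at 15, 30 and 45 min.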

Series [4] relates to Rattus norvegicus. The experiment in a line: Toxicity in Sprague-Dawley rat mononeuropathy pain model assessed as effect on contralateral paw pressure at 60 mg/kg, po after 15 mins by paw pressure test. The format is organism-based. Also noted: dose 60 mg/kg, route oral. The settings on record: in vivo, 0.25 h. The gist of the method: as §2
Series [5] has as its system Rattus norvegicus. The experiment in a line: Toxicity in Sprague-Dawley rat mononeuropathy pain model assessed as effect on contralateral paw pressure at 10 mg/kg, po after 15 mins by paw pressure test. Format: organism-based. Also noted: dose 10 mg/kg, route oral. The settings on record: in vivo, 0.25 h. The gist of the method: as §2
Series [6] deals with Mus musculus. The experiment in a line: Antihyperalgesic activity against streptozotocin-induced hyperalgesia in Swiss albino mouse […] assessed as licking latency time at 30 mg/kg, po after 45 mins by hot plate test (reference value: 9.2 +/- 0.8 secs). The format is functional.
Series [7] has as its system Mus musculus. The experiment in a line: Antihyperalgesic activity Swiss albino mouse […] assessed as licking latency time at 30 mg/kg, po after 45 mins by hot plate test (reference value: 17.9 +/- 1.1 secs). The format is functional. The gist of the method: as §1
For series [8], the system named is Rattus norvegicus. The experiment in a line: Antinociceptive activity in Sprague-Dawley rat mononeuropathy pain model assessed as increase in injured paw pressure at 30 mg/kg, po after 45 mins by paw pressure test relative to non-treated control. Format: functional. The gist of the method: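 Chronic constriction injury: loose ligatures placed on the common sciatic nerve under chloral hydrate; contralateral sham dissection. Tested 14 days after surgery. Paw pressure applied at 32 g/s; threshold taken as the force causing the first struggle; cut-off 250 g; pretest outliers (<40 g or >75 g) excluded. Oral dosing in 10 ml/kg; read at 15, 30 and 45 min; compared with a CMC-treated group.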

For series [9], the system named is Rattus norvegicus. The experiment in a line: Toxicity in Sprague-Dawley rat mononeuropathy pain model assessed as effect on contralateral paw pressure at 10 mg/kg, po after 30 mins by paw pressure test. The format is organism-based. Also noted: dose 10 mg/kg, route oral. Conditions: in vivo, 0.5 h. The gist of the method: as §2
In series [10] the test system is Rattus norvegicus. The experiment in a line: Toxicity in Sprague-Dawley rat mononeuropathy pain model assessed as effect on contralateral paw pressure at 1 mg/kg, po after 30 mins by paw pressure test. Conditions: in vivo, 0.5 h. The format is organism-based. On the set-up: dose 1 mg/kg, route oral. The gist of the method:
as §2

Regarding `Cc1cnn2c1n[n+]([O-])c1ccc(OCc3ccccc3)cc12`, the Time in the series with Mus musculus [1] worked out at 15.7 s; in the series with Mus musculus [2] it was 18.1 s; with Mus musculus [6], 18.8 s; in the series with Mus musculus [7], 18.5 s. Besides, the Activity in the series with Rattus norvegicus [3] was determined as 57.2 g; with Rattus norvegicus [4], 59.9 g; in the series on Rattus norvegicus [5], 60.4 g; in the series with Rattus norvegicus [8] it was 35.2 g; in the series with Rattus norvegicus [9] it was 62.7 g; in the series with Rattus norvegicus [10] it was 60.6 g.
